Assay results: ChEMBL document CHEMBL4257580, “Tanshinone-IIA-Based Analogues of Imidazole Alkaloid Act as Potent Inhibitors To Block Breast Cancer Invasion and Metastasis in Vivo” (J Med Chem, 2018)
Active and inactive are the calls of the source. No cut-off for these calls is given here.

What was measured:
[1] = tested on: MDA-MB-231; experiment: Antiproliferative activity against human MDA-MB-231 cells after 72 hrs by MTT assay; assay type: functional, cell-based
Outline: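 MDA-MB-231 cells grown in DMEM with 10% FBS and penicillin/streptomycin at 37 °C under 5% CO2. Seeded at 5×10^3 cells/well for 24 h, then exposed to compound across a concentration range for 72 h. MTT (5 mg/mL in PBS) added for 5 h, formazan dissolved in DMSO, absorbance read at 570 nm. Three repeats.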

[2] = tested on: L02; experiment: Antiproliferative activity against human L02 cells after 72 hrs by MTT assay; assay type: cell-based; settings: L02, 72 h
Outline: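 A549, HeLa, HepG2 and normal liver L02 cells kept in DMEM with 10% FBS at 37 °C under 5% CO2. Plated at 5×10^3 cells/well for 24 h, then treated with graded concentrations for 72 h. Viability measured by MTT reduction (5 h), formazan dissolved in DMSO and read at 570 nm. Three repeats.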

[3] = tested on: MDA-MB-231; experiment: Antiinvasive activity against human MDA-MB-231 cells assessed as reduction in number of black holes at 3 uM after 24 hrs by FITC-gelatin based confocal microscopy; assay type: functional, cell-based
Outline: (§1)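 Coverslips coated with poly-L-lysine, fixed with glutaraldehyde, overlaid with 0.2% FITC-gelatin in PBS/2% sucrose and quenched with sodium borohydride. Cells (2×10^5/well) plated with 0, 3 or 6 μM at 37 °C for 24 h. Gelatin degradation, seen as nonfluorescent dark holes, imaged by laser confocal microscopy; F-actin counterstained with rhodamine-phalloidin.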

[4] = tested on: MDA-MB-231; experiment: Antiinvasive activity against human MDA-MB-231 cells assessed as reduction in number of black holes at 6 uM after 24 hrs by FITC-gelatin based confocal microscopy; assay type: functional, cell-based; outline: as §1
[5] = tested on: MDA-MB-231; experiment: Antiangiogenesis activity in human MDA-MB-231 cells xenografted in fil1:EGFP transgenic zebrafish sub-intestinal vessels assessed as slowing of the sprout of angiogenesis at 5 uM measured every 24 hrs by fluorescence microscopy; assay type: functional, cell-based
Outline: (§2)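 Tg(fli1:EGFP) embryos at 48 hpf injected with 10–50 nL of DiI-labelled cells (~10^7 cells/mL in serum-free DMEM) into the perivitelline space near the subintestinal vessels. Ten embryos per well kept in 2 mL aquaculture water with 0 or 5 μM for 96 h. Imaged every 24 h by fluorescence microscopy; tumour area and trunk/tail fluorescence quantified, n=10/group, three experiments.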

[6] = tested on: MDA-MB-231; experiment: Antiangiogenesis activity in human MDA-MB-231 cells xenografted in fil1:EGFP transgenic zebrafish sub-intestinal vessels assessed as inhibition of cell migration at 5 uM measured every 24 hrs for 96 hrs by fluorescence microscopy; assay type: functional, cell-based; outline: as §2
[7] = tested on: MDA-MB-231; experiment: Antiangiogenesis activity in human MDA-MB-231 cells xenografted in fil1:EGFP transgenic zebrafish sub-intestinal vessels assessed as inhibition of cell invasion at 5 uM measured every 24 hrs for 96 hrs by fluorescence microscopy; assay type: functional, cell-based; outline: as §2
[8] = tested on: MDA-MB-231; experiment: Antitumor activity in human MDA-MB-231 cells xenografted in fil1:EGFP transgenic zebrafish sub-intestinal vessels assessed as reduction in tumor area at 5 uM measured every 24 hrs for 96 hrs by fluorescence microscopy; assay type: functional, cell-based; outline: as §2
[9] = tested on: Danio rerio; experiment: Toxicity in […] 24 hpf fil1:EGFP transgenic zebrafish embryo assessed as inhibition of normal angiogenesis at 2 to 4 uM after 48 hrs by fluorescence microscopy; assay type: organism-based; settings: in vivo
Outline: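 Non-xenografted Tg(fli1:EGFP) embryos dechorionated at 24 hpf and incubated with 0, 2 or 4 μM for 48 h, with PTK787 as positive control. Subintestinal vessel formation imaged at 72 hpf by fluorescence microscopy. n=10/group, three independent experiments.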

[10] = organism: Danio rerio; experiment: Ecotoxicity in fil1:EGFP transgenic zebrafish embryo up to 50 uM after 96 hrs by microscopic analysis; assay type: organism-based; settings: in vivo
[11] = tested on: MDA-MB-231; experiment: Antimetastasis activity in human MDA-MB-231 cells assessed reduction in FAK protein expression at 5 to 15 uM after 72 hrs by Western blot analysis; assay type: functional, cell-based
Outline: (§3)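 Cells treated with 0, 5, 10 or 15 μM for 72 h. Lysates quantified by BCA, equal protein resolved on 10% tricine SDS-PAGE and transferred to nitrocellulose. Membranes blocked in 5% milk/TBST, then primary antibodies 1:1000 overnight at 4 °C and HRP secondary 1:2000 for 1 h at room temperature. Three independent experiments.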

[12] = tested on: MDA-MB-231; experiment: Antimetastasis activity in human MDA-MB-231 cells assessed upregulation of GSKbeta protein expression at 5 to 15 uM after 72 hrs by Western blot analysis; assay type: functional, cell-based; outline: as §3
[13] = tested on: MDA-MB-231; experiment: Cell cycle arrest in human MDA-MB-231 cells assessed as accumulation at S phase at 5 uM after 72 hrs by propidium iodide staining based flow cytometry (reference value: 42.60%); assay type: functional
[14] = tested on: MDA-MB-231; experiment: Cell cycle arrest in human MDA-MB-231 cells assessed as accumulation at G2 phase at 5 uM after 72 hrs by propidium iodide staining based flow cytometry (reference value: 8%); assay type: functional
[15] = tested on: MDA-MB-231; experiment: Cell cycle arrest in human MDA-MB-231 cells assessed as accumulation at G1 phase at 15 uM after 72 hrs by propidium iodide staining based flow cytometry (reference value: 49.40%); assay type: functional
[16] = tested on: MDA-MB-231; experiment: Cell cycle arrest in human MDA-MB-231 cells assessed as accumulation at S phase at 15 uM after 72 hrs by propidium iodide staining based flow cytometry (reference value: 42.60%); assay type: functional
[17] = tested on: MDA-MB-231; experiment: Induction of apoptosis in human MDA-MB-231 cells assessed as early apoptotic cells at 5 uM after 72 hrs by annexin-V/propidium iodide double staining based flow cytometry (reference value: 0.02%); assay type: functional
[18] = tested on: MDA-MB-231; experiment: Induction of apoptosis in human MDA-MB-231 cells assessed as late apoptotic cells at 15 uM after 72 hrs by annexin-V/propidium iodide double staining based flow cytometry (reference value: 0.12%); assay type: functional
[19] = tested on: MDA-MB-231; experiment: Cell cycle arrest in human MDA-MB-231 cells assessed as up-regulation of p21 expression at 5 to 15 uM after 72 hrs by Western blot analysis; assay type: functional, cell-based; outline: as §3
[20] = tested on: MDA-MB-231; experiment: Cell cycle arrest in human MDA-MB-231 cells assessed as downregulation of cyclin A expression at 5 to 15 uM after 72 hrs by Western blot analysis; assay type: functional, cell-based; outline: as §3
[21] = tested on: MDA-MB-231; experiment: Induction of apoptosis in human MDA-MB-231 cells assessed as up-regulation of PARP expression at 5 to 15 uM after 72 hrs by Western blot analysis; assay type: functional, cell-based; outline: as §3
[22] = tested on: MDA-MB-231; experiment: Induction of DNA damage in human MDA-MB-231 cells assessed as increase in gammaH2AX focal positive cells up to 20 uM after 24 hrs by SYBR Green1-staining based fluorescence microscopy; assay type: functional, cell-based
[23] = tested on: MDA-MB-231; experiment: Induction of DNA damage in human MDA-MB-231 cells assessed as up-regulation of p53 expression at 2 to 15 uM by Western blot analysis; assay type: functional, cell-based
[24] = tested on: MDA-MB-231; experiment: Induction of DNA damage in human MDA-MB-231 cells assessed as up-regulation of gammaH2AX expression at 2 to 15 uM by Western blot analysis; assay type: functional, cell-based
[25] = tested on: MDA-MB-231; experiment: Induction of morphological changes in human MDA-MB-231 cells assessed as unevening of cell membrane surface with large and numerous particles at 5 to 20 uM after 72 hrs; assay type: functional, cell-based
[26] = tested on: MDA-MB-231; experiment: Cell cycle arrest in human MDA-MB-231 cells assessed as accumulation at G1 phase at 5 uM after 24 hrs by propidium iodide staining based flow cytometry (reference value: 49.40%)

For Cc1coc2c3ccc4c(c3c3[nH]c(-c5ccc(O)cc5)nc3c12)CCCC4(C)C, the Activity [1] was “Dose-dependent effect”, the IC50 ([1]; MDA-MB-231, 72 h) was 13.2 µM and the IC50 [2] was 49.1 µM. The Activity [3] was “Active”, the Activity [4] was “Active” and the Activity [5] was “Active”. The Activity [6] was “Active”, the Activity [7] was “Active” and the Activity [8] was “Active”. The Activity [9] was “Non-Toxic”, the Activity [10] was “Non-Toxic” and the Activity [11] was “Active”. The Activity [12] was “Active”, the Activity [13] was 46.41% and the Activity [14] was 11.21%. It also gave an Activity [15] of 35.37%, an Activity [16] of 54.51% and an Activity [17] of 2.22%. The Activity [18] was 2.73%, the Activity [19] was “Active” and the Activity [20] was “Active”. The Activity [21] was “Active”, the Activity [22] was “Active” and the Activity [23] was “Active”. The Activity [24] was “Active”, the Activity [25] was “Active” and the Activity [26] was 42.38%.
